Experimental findings from ChEMBL document CHEMBL1926564, “Design, synthesis and biological activity of original pyrazolo-pyrido-diazepine, -pyrazine and -oxazine dione derivatives as novel dual Nox4/Nox1 inhibitors” (Bioorg Med Chem, 2011) are described below.

Where only a bound is given, the exact number is not on record here.

For one series, the target named is T1, Cytochrome P450 1A2 (Homo sapiens, UniProt P05177).
T1 sequence (P05177 whole entry): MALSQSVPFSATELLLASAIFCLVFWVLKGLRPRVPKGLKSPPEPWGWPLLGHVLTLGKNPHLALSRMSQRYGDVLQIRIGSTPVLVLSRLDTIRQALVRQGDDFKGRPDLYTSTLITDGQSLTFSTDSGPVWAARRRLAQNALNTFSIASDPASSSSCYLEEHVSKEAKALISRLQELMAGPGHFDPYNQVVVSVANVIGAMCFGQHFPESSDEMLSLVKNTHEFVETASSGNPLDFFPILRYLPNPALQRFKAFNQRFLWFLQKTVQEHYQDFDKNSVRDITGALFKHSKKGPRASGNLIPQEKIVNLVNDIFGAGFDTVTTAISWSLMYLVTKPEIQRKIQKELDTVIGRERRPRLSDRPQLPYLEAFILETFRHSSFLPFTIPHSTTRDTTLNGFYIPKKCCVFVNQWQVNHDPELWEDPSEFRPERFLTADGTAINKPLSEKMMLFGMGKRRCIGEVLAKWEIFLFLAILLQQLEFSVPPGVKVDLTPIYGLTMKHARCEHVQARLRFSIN
Kind of series: Inhibition of human recombinant CYP1A2 assessed as inhibition of fluorescent metabolite formation. It is filed as ADME. In a few lines:
(§1)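 Compound 0.1–25 µM (0.3% DMSO) incubated with microsomes, NADPH and isoform-specific probe substrate. CYP2C19, 2C9, 2D6, 3A4 metabolites measured by mass spectrometry; CYP1A2 by fluorescent metabolite. IC50 from reduced metabolite formation versus vehicle.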

For the next series, the target named is hERG (Homo sapiens, UniProt Q12809). Put plainly: Inhibition of hERG at 1 uM by patch clamp assay. In kind it is toxicity. For orientation: The hERG channel carries a current that helps repolarise heart muscle cells.
Series [1] relates to Salmonella typhimurium. Kind of series: Genotoxicity in Salmonella Typhimurium at 100 uM by AMES test. In kind it is toxicity, organism-based. Particulars: salmonella enterica subsp. enterica serovar typhimurium.
A further series has as its target Cytochrome P450 2C19 (Homo sapiens, UniProt P33261). Put plainly: Inhibition of human recombinant CYP2C19 by mass spectrophotometry. It is filed as ADME. In a few lines: as §1
The target of another series is T2, NADPH oxidase 5 (Homo sapiens, UniProt Q96PH1).
T2 sequence (Q96PH1 whole entry): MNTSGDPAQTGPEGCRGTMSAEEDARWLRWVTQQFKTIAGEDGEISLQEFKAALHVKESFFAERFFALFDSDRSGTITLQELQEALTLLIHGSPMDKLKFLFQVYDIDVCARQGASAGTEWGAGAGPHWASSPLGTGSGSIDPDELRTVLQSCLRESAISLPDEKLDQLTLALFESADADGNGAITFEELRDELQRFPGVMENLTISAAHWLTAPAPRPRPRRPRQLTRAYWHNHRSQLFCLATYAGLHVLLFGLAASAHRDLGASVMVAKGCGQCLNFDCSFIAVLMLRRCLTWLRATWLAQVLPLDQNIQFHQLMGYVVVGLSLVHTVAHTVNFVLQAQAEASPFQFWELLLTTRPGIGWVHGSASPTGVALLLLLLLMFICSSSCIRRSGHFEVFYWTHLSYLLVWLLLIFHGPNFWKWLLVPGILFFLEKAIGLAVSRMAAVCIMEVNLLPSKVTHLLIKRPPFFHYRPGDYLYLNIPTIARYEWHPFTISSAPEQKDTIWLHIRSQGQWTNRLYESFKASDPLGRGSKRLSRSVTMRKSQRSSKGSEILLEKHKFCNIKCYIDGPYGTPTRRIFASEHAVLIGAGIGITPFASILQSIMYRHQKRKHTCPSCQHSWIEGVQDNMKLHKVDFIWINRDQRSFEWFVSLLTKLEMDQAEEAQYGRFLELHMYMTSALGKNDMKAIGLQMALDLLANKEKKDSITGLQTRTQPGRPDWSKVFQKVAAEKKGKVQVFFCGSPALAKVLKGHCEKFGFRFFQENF
Put plainly: Antagonist activity at human NOX5 assessed as inhibition of ROS production after 20 mins by cell-free amplex red assay. It is filed as functional. In a few lines:
(§2)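 Membranes from tetracycline-induced (24 h) Nox-expressing cells or human PMN (Nox2), sucrose-gradient purified; or xanthine oxidase. Incubated in PBS with Amplex Red, HRP and cofactors; NADPH (Nox) or xanthine starts ROS. Compound 1 nM–100 µM, 20 min at 37 °C, plate-reader. Background without membranes or agonist. Ki by Cheng-Prusoff; mean of ≥3 experiments in triplicate.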

Another series concerns the target Cytochrome P450 2C9 (Homo sapiens, UniProt P11712). Kind of series: Inhibition of human recombinant CYP2C9 by mass spectrophotometry. It is filed as ADME. The gist of the method: as §1
Series [2] deals with Xanthine dehydrogenase/oxidase (Homo sapiens, UniProt P47989). Put plainly: Inhibition of xanthine oxidase assessed as inhibition of ROS production after 20 mins by cell-free amplex red assay. In a few lines: as §2
A further series addresses Cytochrome P450 3A4 (Homo sapiens, UniProt P08684). Put plainly: Inhibition of human recombinant CYP3A4 by mass spectrophotometry. In kind it is ADME. In a few lines:
as §1

The next series deals with Mus musculus. Put plainly: Antifibrotic activity in C57BL/6 mouse pulmonary fibrosis curative model assessed as reduction in bleomycin-induced collagen deposition at 10 mg/kg, po qd administered 10 days post challenge […] measured on day 25 by SIRCOL assay. In kind it is functional. The gist of the method:
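Male C57BL/6 mice (9–10 weeks) under ketamine/xylazine given 0.0125 U bleomycin intratracheally in 40 µL saline. Daily oral dosing at 10 mL/kg in 3% DMSO then aqueous 0.5% CMC/0.25% Tween 20. Whole-lung collagen by Sircol dye binding (0.5 M acetic acid extraction overnight, 540 nm, rat-tail collagen standard), µg per lung.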

A short description of series [3]: Half life in Sprague-Dawley rat at 5 mg/kg, iv. As to conditions: in vivo. Also on record: dose 5 mg/kg, route intravenous. In kind it is ADME, organism-based. In a few lines: (§3)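 Rats in two groups of three: 5 mg/kg iv in EDPW (10% EtOH, 10% DMA, 30% PG, 50% water) or 10 mg/kg oral in aqueous 0.5% CMC/0.25% Tween 20. Carotid arterial cannula blood sampled up to 24 h. Plasma levels by LC/MS/MS (LLOQ 1.00 ng/mL); noncompartmental analysis.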

The test system of series [4] is Salmonella typhimurium. Kind of series: Mutagenicity in Salmonella Typhimurium at 100 uM by AMES test. It is filed as toxicity, organism-based. Particulars: salmonella enterica subsp. enterica serovar typhimurium.
The next series has as its target Cytochrome P450 2D6 (Homo sapiens, UniProt P10635). Kind of series: Inhibition of human recombinant CYP2D6 by mass spectrophotometry. It is filed as ADME. In a few lines:
as §1

A short description of series [5]: Half life in Sprague-Dawley rat at 10 mg/kg, po. It is filed as ADME, organism-based. Also on record: dose 10 mg/kg, route oral. Particulars: in vivo. The gist of the method:
as §3

Series [6] can be described thus: AUC (infinity) in Sprague-Dawley rat at 5 mg/kg, iv. It is filed as ADME, organism-based. Also on record: time infinity, dose 5 mg/kg, route intravenous. As to conditions: plasma. The gist of the method:
as §3

Series [7] is described as follows: Mutagenicity in micronucleus at 500 uM by in vitro assay. In kind it is ADME.
Series [8] can be described thus: Apparent permeability across human Caco2 cells at 10 uM after 2 hrs. In kind it is ADME, cell-based. As to conditions: Caco-2. In a few lines:
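Caco-2 monolayers grown 20 days, TEER >800 ohm·cm². Compound 10 µM final in HBSS pH 6.5 (1% DMSO), dosed apical (A→B) or basolateral (B→A), 2 h at 37 °C; both compartments sampled, LC–MS/MS cassette analysis with 5-point calibration.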

Series [9] can be described thus: Cmax in Sprague-Dawley rat at 5 mg/kg, iv. In kind it is ADME, organism-based. Also on record: dose 5 mg/kg, route intravenous. Particulars: in vivo. In a few lines: as §3
The species entered for a further series is Homo sapiens. Put plainly: Selectivity ratio of Ki for human NOX2 to Ki for human NOX4. The gist of the method:
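Ratio of Ki values from the Amplex Red membrane ROS assay (PMN membranes for Nox2, Nox4-overexpressing membranes), NADPH-triggered, 1 nM–100 µM, 20 min at 37 °C; Ki via Cheng-Prusoff.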

Chain of Cytochrome P450 2D6 (P10635 whole entry): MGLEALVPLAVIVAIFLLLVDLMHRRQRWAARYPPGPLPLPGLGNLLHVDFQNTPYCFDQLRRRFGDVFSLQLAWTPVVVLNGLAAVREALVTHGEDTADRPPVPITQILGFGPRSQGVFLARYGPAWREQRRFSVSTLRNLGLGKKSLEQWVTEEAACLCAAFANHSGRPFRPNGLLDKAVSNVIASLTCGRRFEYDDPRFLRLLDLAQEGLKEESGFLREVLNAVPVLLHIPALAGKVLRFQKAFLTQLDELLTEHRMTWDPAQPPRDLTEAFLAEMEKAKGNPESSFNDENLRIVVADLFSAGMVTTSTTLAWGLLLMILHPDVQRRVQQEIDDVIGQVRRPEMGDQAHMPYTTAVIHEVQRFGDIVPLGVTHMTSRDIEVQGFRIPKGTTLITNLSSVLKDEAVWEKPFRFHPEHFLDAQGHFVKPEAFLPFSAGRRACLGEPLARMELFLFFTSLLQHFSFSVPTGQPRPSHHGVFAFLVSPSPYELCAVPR
Chain of Cytochrome P450 2C9 (P11712 whole entry): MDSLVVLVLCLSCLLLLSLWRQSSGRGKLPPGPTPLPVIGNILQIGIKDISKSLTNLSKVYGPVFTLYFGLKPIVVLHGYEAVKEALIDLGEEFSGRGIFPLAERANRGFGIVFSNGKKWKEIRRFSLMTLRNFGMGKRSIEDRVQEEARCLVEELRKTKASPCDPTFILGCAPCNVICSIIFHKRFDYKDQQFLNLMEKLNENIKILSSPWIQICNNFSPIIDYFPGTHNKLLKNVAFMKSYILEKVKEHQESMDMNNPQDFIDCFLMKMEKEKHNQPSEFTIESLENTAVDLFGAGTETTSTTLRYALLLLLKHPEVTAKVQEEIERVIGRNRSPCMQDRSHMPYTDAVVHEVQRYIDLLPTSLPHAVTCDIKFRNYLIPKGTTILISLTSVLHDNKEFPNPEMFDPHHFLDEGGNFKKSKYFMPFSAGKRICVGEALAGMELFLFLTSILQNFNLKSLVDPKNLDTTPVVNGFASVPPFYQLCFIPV
Chain of Cytochrome P450 2C19 (P33261 whole entry): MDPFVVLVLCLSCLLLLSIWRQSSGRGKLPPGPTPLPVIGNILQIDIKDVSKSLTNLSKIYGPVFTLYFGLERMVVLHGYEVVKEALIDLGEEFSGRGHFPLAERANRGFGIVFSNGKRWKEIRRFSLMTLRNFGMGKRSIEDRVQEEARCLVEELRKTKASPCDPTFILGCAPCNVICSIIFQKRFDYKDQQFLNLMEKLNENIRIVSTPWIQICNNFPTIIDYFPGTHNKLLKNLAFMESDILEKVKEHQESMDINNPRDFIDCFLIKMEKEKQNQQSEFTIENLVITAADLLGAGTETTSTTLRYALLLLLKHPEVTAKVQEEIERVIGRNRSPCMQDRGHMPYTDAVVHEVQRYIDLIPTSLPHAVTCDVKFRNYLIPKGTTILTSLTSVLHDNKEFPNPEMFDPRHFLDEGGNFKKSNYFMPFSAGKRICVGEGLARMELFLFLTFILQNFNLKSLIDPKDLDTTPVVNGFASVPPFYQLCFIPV
Chain of Xanthine dehydrogenase/oxidase (P47989 whole entry): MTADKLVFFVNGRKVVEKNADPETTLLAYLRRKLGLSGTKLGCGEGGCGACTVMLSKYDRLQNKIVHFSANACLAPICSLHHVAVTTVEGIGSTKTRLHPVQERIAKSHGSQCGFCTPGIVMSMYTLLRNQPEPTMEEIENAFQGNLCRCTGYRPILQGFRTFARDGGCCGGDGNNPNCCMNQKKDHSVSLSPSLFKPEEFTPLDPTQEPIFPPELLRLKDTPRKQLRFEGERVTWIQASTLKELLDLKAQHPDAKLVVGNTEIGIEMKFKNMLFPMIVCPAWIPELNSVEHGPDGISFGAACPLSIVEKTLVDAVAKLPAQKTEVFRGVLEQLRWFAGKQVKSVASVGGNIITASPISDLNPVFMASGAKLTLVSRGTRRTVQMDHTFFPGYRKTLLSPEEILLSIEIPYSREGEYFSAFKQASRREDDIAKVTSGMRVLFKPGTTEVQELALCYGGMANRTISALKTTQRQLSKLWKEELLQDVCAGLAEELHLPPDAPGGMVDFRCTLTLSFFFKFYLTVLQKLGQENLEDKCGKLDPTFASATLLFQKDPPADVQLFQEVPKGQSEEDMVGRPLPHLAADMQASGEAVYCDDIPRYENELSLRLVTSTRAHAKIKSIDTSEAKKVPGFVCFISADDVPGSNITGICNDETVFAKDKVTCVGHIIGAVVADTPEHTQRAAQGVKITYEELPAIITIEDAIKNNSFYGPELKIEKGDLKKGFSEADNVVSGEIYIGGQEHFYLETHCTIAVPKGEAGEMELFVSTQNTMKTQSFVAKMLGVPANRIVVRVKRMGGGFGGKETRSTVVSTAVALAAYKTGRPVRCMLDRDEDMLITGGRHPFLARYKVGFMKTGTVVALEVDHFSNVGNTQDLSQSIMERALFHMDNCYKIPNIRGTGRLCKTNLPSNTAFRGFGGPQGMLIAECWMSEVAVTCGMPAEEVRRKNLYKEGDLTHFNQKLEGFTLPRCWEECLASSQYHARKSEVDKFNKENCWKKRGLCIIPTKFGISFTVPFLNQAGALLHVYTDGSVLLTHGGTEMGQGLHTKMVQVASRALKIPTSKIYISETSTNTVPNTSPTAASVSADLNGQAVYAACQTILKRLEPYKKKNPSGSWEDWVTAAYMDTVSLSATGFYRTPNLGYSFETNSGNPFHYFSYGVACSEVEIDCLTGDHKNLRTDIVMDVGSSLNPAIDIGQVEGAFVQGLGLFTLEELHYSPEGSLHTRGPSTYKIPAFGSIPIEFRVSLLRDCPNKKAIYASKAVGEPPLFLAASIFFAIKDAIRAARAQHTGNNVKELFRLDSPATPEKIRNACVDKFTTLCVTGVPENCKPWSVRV
Chain of hERG (Q12809 whole entry): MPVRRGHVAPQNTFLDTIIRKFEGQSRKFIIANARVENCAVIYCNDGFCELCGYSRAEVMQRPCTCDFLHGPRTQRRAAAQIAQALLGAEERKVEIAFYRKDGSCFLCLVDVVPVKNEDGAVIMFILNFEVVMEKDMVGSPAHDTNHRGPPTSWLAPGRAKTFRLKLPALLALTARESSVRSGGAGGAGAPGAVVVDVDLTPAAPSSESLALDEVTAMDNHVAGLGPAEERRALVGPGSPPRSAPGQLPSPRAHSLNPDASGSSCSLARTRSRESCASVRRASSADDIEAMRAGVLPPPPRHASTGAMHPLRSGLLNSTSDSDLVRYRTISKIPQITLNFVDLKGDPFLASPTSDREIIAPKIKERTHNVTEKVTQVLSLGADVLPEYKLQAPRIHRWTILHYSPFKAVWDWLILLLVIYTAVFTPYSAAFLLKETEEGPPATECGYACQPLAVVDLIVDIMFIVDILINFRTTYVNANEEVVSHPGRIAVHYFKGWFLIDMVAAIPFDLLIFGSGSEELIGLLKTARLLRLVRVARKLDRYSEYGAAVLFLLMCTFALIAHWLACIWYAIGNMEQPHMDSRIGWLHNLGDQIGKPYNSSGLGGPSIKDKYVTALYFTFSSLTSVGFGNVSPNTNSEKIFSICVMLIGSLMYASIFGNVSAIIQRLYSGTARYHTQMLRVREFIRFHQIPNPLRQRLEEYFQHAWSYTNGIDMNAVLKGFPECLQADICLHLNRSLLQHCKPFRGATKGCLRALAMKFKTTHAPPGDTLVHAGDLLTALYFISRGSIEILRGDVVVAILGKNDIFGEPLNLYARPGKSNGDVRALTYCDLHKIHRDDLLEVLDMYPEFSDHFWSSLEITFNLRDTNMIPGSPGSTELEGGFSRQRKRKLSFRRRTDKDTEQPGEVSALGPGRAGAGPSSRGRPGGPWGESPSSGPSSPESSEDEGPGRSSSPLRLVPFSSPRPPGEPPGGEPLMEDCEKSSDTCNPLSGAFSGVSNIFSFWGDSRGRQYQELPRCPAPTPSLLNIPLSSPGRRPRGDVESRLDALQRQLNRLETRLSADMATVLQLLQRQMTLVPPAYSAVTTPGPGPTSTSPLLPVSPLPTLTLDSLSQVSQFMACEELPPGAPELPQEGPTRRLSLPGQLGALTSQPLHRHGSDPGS
Chain of Cytochrome P450 3A4 (P08684 whole entry): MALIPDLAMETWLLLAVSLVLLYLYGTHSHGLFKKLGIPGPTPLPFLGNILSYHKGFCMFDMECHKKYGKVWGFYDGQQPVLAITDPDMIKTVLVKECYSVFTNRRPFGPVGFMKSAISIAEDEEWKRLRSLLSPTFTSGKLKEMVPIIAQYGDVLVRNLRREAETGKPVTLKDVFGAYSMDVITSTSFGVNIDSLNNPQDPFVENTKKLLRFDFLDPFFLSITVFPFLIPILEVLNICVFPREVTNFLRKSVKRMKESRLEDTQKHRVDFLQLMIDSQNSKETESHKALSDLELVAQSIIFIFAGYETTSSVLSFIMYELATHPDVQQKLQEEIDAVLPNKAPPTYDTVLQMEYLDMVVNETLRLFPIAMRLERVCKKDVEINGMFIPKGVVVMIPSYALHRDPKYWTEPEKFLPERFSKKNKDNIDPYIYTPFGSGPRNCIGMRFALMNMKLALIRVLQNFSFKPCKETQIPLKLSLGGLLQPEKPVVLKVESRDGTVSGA

As to `Cl.O=c1c2c3n(c(=O)cc2[nH]n1-c1ccccc1Cl)CCCN(Cc1ccccc1)C3`, the half-inhibitory concentration (IC50) at Cytochrome P450 1A2, on Cytochrome P450 2C19, on Cytochrome P450 2C9, on Cytochrome P450 3A4 and on Cytochrome P450 2D6 was more than 25 µM throughout. This compound came in with an inhibition at 1 µM at hERG of 8.7%. Also, the Activity result (with Salmonella typhimurium [1]; in the series on Salmonella typhimurium [4]; in series [7]) was “Non-toxic” throughout. In addition, the Ki on NADPH oxidase 5 was 0.414 µM; in series [2], more than 30 µM. Moreover, the inhibition in vivo at 10 mg/kg with Mus musculus turned out to be 64%. Also, the half-life is 2.71 h in series [3] and 2.37 h in [5]. In series [6], this compound displayed an AUC(0-inf) of 39300 ng·h/mL. Also, the apparent permeability coefficient (Papp) at 2 h, 10 µM in series [8] turned out to be 42.2 ×10⁻⁶ cm/s. Also, the peak level in series [9] (Cmax) was 42300 ng/mL. Also, the Ratio Ki in the series listed under Homo sapiens was 18.6.

As for `Cl.O=c1c2c3n(c(=O)cc2[nH]n1-c1ccccc1Cl)CCCN(Cc1ccccn1)C3`, the Ki at NADPH oxidase 5 came to 0.543 µM. Also, the half-life is 5.62 h in series [3] and 3.63 h in [5]. In [6], this compound yielded a total exposure AUC(0-inf) of 11800 ng·h/mL. In series [8], the apparent permeability (Papp) at 2 h, 10 µM turned out to be 1.8 ×10⁻⁶ cm/s. For the same compound, the highest level in series [9] (Cmax) was 21800 ng/mL.

A word on the IC50: it is the concentration needed to halve the response being measured. One may read the inhibition as the drop in the measured response relative to a control, in per cent. Usually Ki stands for the dissociation constant of the complex between target and ligand, obtained from inhibition or displacement. As usually defined, the inhibition in vivo is the change of the read-out against control, counted positive when it falls. As a reminder, the half-life is the time in which the quantity being followed falls by half. Lower therefore signals rapid decline. Broadly, the AUC(0-inf) is the area under the concentration-time curve extrapolated to infinity. Read a high AUC(0-inf) as more exposure. By Papp is commonly meant the rate of passage across a membrane or cell layer, normalised by area and donor concentration. For orientation: Cmax means the peak of the concentration-time curve.
